Reference: ChEMBL document CHEMBL3627671, “Novel derivatives of nitro-substituted salicylic acids: Synthesis, antimicrobial activity and cytotoxicity” (Bioorg Med Chem, 2015)

What was measured:
Format in all cases: functional
[1] = system: Mycobacterium tuberculosis; assay: Antimycobacterial activity against Mycobacterium tuberculosis H37Rv 331/88 after 14 days; conditions: H37Rv 331/88, 336 h
[2] = system: Mycobacterium tuberculosis; assay: Antimycobacterial activity against Mycobacterium tuberculosis H37Rv 331/88 after 21 days; conditions: H37Rv 331/88, 504 h
Mycobacterium avium [3] = assay: Antimycobacterial activity against Mycobacterium avium 330/80 after 14 days; conditions: 330/80, 336 h
Mycobacterium avium [4] = assay: Antimycobacterial activity against Mycobacterium avium 330/80 after 21 days; conditions: 330/80, 504 h
Mycobacterium kansasii [5] = assay: Antimycobacterial activity against Mycobacterium kansasii 235/80 after 7 days; conditions: 235/80, 168 h
Method in brief: (§1)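 Šula's semisynthetic medium micromethod at 37 °C, read after 7, 14 and 21 days. The 1.0 McFarland suspension was diluted 10^-4. MIC determined. 6509/96 is a clinical isolate.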

Mycobacterium kansasii [6] = assay: Antimycobacterial activity against Mycobacterium kansasii 235/80 after 14 days; conditions: 235/80, 336 h; method in brief: as §1
Mycobacterium kansasii [7] = assay: Antimycobacterial activity against Mycobacterium kansasii 235/80 after 21 days; conditions: 235/80, 504 h; method in brief: as §1
Mycobacterium kansasii [8] = assay: Antimycobacterial activity against Mycobacterium kansasii 6509/96 after 7 days; conditions: 6509/96, 168 h; method in brief: as §1
Mycobacterium kansasii [9] = assay: Antimycobacterial activity against Mycobacterium kansasii 6509/96 after 14 days; conditions: 6509/96, 336 h; method in brief: as §1
Mycobacterium kansasii [10] = assay: Antimycobacterial activity against Mycobacterium kansasii 6509/96 after 21 days; conditions: 6509/96, 504 h; method in brief: as §1
Staphylococcus aureus [11] = assay: Antibacterial activity against Staphylococcus aureus CCM 4516/08 after 24 hrs by microdilution broth method; conditions: CCM 4516/08, 24 h
Staphylococcus aureus [12] = assay: Antibacterial activity against Staphylococcus aureus CCM 4516/08 after 48 hrs by microdilution broth method; conditions: CCM 4516/08, 48 h
Staphylococcus aureus [13] = assay: Antibacterial activity against methicillin-resistant Staphylococcus aureus H 5996/08 after 24 hrs by microdilution broth method; conditions: H 5996/08, 24 h
Staphylococcus aureus [14] = assay: Antibacterial activity against methicillin-resistant Staphylococcus aureus H 5996/08 after 48 hrs by microdilution broth method; conditions: H 5996/08, 48 h
[15] = system: Staphylococcus epidermidis; assay: Antibacterial activity against Staphylococcus epidermidis H 6966/08 after 24 hrs by microdilution broth method; conditions: H 6966/08, 24 h
Method in brief: (§2)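 Mueller-Hinton broth microdilution (modified M07-A07), pH 7.4 (±0.2). Compounds dissolved in DMSO, tested at final 500 to 0.49 µmol/L. Inoculum in sterile water matched to 0.5 McFarland. Incubated in the dark, humid atmosphere, 35 °C, read at 24 and 48 h visually and at 540 nm. MIC taken as ≥95% growth reduction (IC95) versus control.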

[16] = system: Staphylococcus epidermidis; assay: Antibacterial activity against Staphylococcus epidermidis H 6966/08 after 48 hrs by microdilution broth method; conditions: H 6966/08, 48 h; method in brief: as §2
Enterococcus sp. [17] = assay: Antibacterial activity against Enterococcus sp. J 14365/08 after 24 hrs by microdilution broth method; conditions: J 14365/08, 24 h; method in brief: as §2
Enterococcus sp. [18] = assay: Antibacterial activity against Enterococcus sp. J 14365/08 after 48 hrs by microdilution broth method; conditions: J 14365/08, 48 h; method in brief: as §2
Escherichia coli [19] = assay: Antibacterial activity against Escherichia coli CCM4517 after 24 hrs by microdilution broth method; conditions: CCM4517, 24 h; method in brief: as §2
Escherichia coli [20] = assay: Antibacterial activity against Escherichia coli CCM4517 after 48 hrs by microdilution broth method; conditions: CCM4517, 48 h; method in brief: as §2
Klebsiella pneumoniae [21] = assay: Antibacterial activity against Klebsiella pneumoniae D 11750/08 after 24 hrs by microdilution broth method; conditions: D 11750/08, 24 h; method in brief: as §2
Klebsiella pneumoniae [22] = assay: Antibacterial activity against Klebsiella pneumoniae D 11750/08 after 48 hrs by microdilution broth method; conditions: D 11750/08, 48 h; method in brief: as §2
Klebsiella pneumoniae [23] = assay: Antibacterial activity against ESBL-positive Klebsiella pneumoniae J 14368/08 after 24 hrs by microdilution broth method; conditions: J 14368/08, 24 h; method in brief: as §2
Klebsiella pneumoniae [24] = assay: Antibacterial activity against ESBL-positive Klebsiella pneumoniae J 14368/08 after 48 hrs by microdilution broth method; conditions: J 14368/08, 48 h; method in brief: as §2
Pseudomonas aeruginosa [25] = assay: Antibacterial activity against Pseudomonas aeruginosa CCM 1961 after 24 hrs by microdilution broth method; conditions: CCM 1961, 24 h; method in brief: as §2
Pseudomonas aeruginosa [26] = assay: Antibacterial activity against Pseudomonas aeruginosa CCM 1961 after 48 hrs by microdilution broth method; conditions: CCM 1961, 48 h; method in brief: as §2
Candida albicans [27] = assay: Antifungal activity against Candida albicans ATCC 44859 after 24 hrs by microdilution broth method; conditions: ATCC 44859, 24 h
Method in brief: (§3)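 CLSI M27-A3 broth microdilution in RPMI 1640 with glutamine, buffered to pH 7.0 with MOPS; DMSO diluent. Yeast inoculum 5 × 10^3 ± 0.2 CFU/mL. Moulds grown on Sabouraud agar 3–10 days before spore harvest, final inoculum 0.5-5 × 10^4 CFU/mL, checked in a Bürker chamber. Incubated dark, humid, 35 °C, read at 24 and 48 h visually and at 540 nm. MIC taken as ≥80% (yeasts) or ≥50% (filamentous) growth reduction versus control.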

Candida albicans [28] = assay: Antifungal activity against Candida albicans ATCC 44859 after 48 hrs by microdilution broth method; conditions: ATCC 44859, 48 h; method in brief: as §3
Candida tropicalis [29] = assay: Antifungal activity against Candida tropicalis 156 after 24 hrs by microdilution broth method; conditions: Candida tropicalis, 156, 24 h; method in brief: as §3
Candida tropicalis [30] = assay: Antifungal activity against Candida tropicalis 156 after 48 hrs by microdilution broth method; conditions: Candida tropicalis, 156, 48 h; method in brief: as §3
Pichia kudriavzevii [31] = assay: Antifungal activity against Candida krusei E28 after 24 hrs by microdilution broth method; conditions: E28, 24 h; method in brief: as §3
Pichia kudriavzevii [32] = assay: Antifungal activity against Candida krusei E28 after 48 hrs by microdilution broth method; conditions: E28, 48 h; method in brief: as §3
Nakaseomyces glabratus [33] = assay: Antifungal activity against Candida glabrata 20/I after 24 hrs by microdilution broth method; method in brief: as §3
Nakaseomyces glabratus [34] = assay: Antifungal activity against Candida glabrata 20/I after 48 hrs by microdilution broth method; method in brief: as §3
Trichosporon asahii [35] = assay: Antifungal activity against Trichosporon asahii 1188 after 24 hrs by microdilution broth method; conditions: Trichosporon asahii, 1188, 24 h; method in brief: as §3
Trichosporon asahii [36] = assay: Antifungal activity against Trichosporon asahii 1188 after 48 hrs by microdilution broth method; conditions: Trichosporon asahii, 1188, 48 h; method in brief: as §3
Aspergillus fumigatus [37] = assay: Antifungal activity against Aspergillus fumigatus 231 after 24 hrs by microdilution broth method; conditions: Aspergillus fumigatus, 231, 24 h; method in brief: as §3
Aspergillus fumigatus [38] = assay: Antifungal activity against Aspergillus fumigatus 231 after 48 hrs by microdilution broth method; conditions: Aspergillus fumigatus, 231, 48 h; method in brief: as §3
Lichtheimia corymbifera [39] = assay: Antifungal activity against Absidia corymbifera 272 after 24 hrs by microdilution broth method; conditions: Lichtheimia corymbifera, 272, 24 h; method in brief: as §3
Lichtheimia corymbifera [40] = assay: Antifungal activity against Absidia corymbifera 272 after 48 hrs by microdilution broth method; conditions: Lichtheimia corymbifera, 272, 48 h; method in brief: as §3
[41] = system: Trichophyton mentagrophytes; assay: Antifungal activity against Trichophyton mentagrophytes 445 after 24 hrs by microdilution broth method; conditions: Trichophyton mentagrophytes, 445, 24 h
[42] = system: Trichophyton mentagrophytes; assay: Antifungal activity against Trichophyton mentagrophytes 445 after 48 hrs by microdilution broth method; conditions: Trichophyton mentagrophytes, 445, 48 h

Measured: MIC

O=C(Nc1cccc(I)c1)c1ccc([N+](=O)[O-])cc1O
3.9 µM: Staphylococcus aureus [11] | Staphylococcus aureus [12] | Staphylococcus aureus [13] | Staphylococcus aureus [14]
62.5 µM: Mycobacterium avium [4]
16 µM: [1] | [2] | Mycobacterium kansasii [6] | Mycobacterium kansasii [7] | Mycobacterium kansasii [8] | Mycobacterium kansasii [9] | Mycobacterium kansasii [10]
15.6 µM: [15] | [16]
32 µM: Mycobacterium avium [3]
8 µM: Mycobacterium kansasii [5]
> 500 µM: all other assays above

O=C(Nc1ccc([N+](=O)[O-])c(C(F)(F)F)c1)c1ccc([N+](=O)[O-])cc1O
7.81 µM: Staphylococcus aureus [11] | Staphylococcus aureus [12] | [15] | [16]
125 µM: Lichtheimia corymbifera [39] | Lichtheimia corymbifera [40]
250 µM: Enterococcus sp. [17] | Pichia kudriavzevii [31] | Pichia kudriavzevii [32] | Trichosporon asahii [35] | Aspergillus fumigatus [37] | Aspergillus fumigatus [38]
32 µM: Mycobacterium kansasii [6] | Mycobacterium kansasii [7] | Mycobacterium kansasii [9] | Mycobacterium kansasii [10]
62.5 µM: Mycobacterium avium [3] | Mycobacterium avium [4]
16 µM: [1] | [2] | Mycobacterium kansasii [5] | Mycobacterium kansasii [8]
3.9 µM: Staphylococcus aureus [13] | Staphylococcus aureus [14]
500 µM: Enterococcus sp. [18] | Trichosporon asahii [36] | [41]
> 500 µM: all other assays above

O=C(Nc1cccc([N+](=O)[O-])c1)c1ccc([N+](=O)[O-])cc1O
32 µM: [1] | [2] | Mycobacterium kansasii [5] | Mycobacterium kansasii [6] | Mycobacterium kansasii [8] | Mycobacterium kansasii [9] | Mycobacterium kansasii [10]
62.5 µM: Mycobacterium kansasii [7] | Staphylococcus aureus [11] | Staphylococcus aureus [12] | [16]
31.2 µM: [15]
125 µM: Mycobacterium avium [3] | Mycobacterium avium [4] | Staphylococcus aureus [13] | Staphylococcus aureus [14]
> 250 µM: all other assays above
